This passage reports MIC and Activity results from ChEMBL document CHEMBL4422685, “Design, synthesis and evaluation of a series of 5-methoxy-2,3-naphthalimide derivatives as AcrB inhibitors for the reversal of bacterial resistance” (Bioorg Med Chem Lett, 2019).

Series [1] concerns the target T1, Multidrug efflux pump subunit AcrB (Escherichia coli (strain K12)) (UniProt P31224).
T1 sequence (whole entry): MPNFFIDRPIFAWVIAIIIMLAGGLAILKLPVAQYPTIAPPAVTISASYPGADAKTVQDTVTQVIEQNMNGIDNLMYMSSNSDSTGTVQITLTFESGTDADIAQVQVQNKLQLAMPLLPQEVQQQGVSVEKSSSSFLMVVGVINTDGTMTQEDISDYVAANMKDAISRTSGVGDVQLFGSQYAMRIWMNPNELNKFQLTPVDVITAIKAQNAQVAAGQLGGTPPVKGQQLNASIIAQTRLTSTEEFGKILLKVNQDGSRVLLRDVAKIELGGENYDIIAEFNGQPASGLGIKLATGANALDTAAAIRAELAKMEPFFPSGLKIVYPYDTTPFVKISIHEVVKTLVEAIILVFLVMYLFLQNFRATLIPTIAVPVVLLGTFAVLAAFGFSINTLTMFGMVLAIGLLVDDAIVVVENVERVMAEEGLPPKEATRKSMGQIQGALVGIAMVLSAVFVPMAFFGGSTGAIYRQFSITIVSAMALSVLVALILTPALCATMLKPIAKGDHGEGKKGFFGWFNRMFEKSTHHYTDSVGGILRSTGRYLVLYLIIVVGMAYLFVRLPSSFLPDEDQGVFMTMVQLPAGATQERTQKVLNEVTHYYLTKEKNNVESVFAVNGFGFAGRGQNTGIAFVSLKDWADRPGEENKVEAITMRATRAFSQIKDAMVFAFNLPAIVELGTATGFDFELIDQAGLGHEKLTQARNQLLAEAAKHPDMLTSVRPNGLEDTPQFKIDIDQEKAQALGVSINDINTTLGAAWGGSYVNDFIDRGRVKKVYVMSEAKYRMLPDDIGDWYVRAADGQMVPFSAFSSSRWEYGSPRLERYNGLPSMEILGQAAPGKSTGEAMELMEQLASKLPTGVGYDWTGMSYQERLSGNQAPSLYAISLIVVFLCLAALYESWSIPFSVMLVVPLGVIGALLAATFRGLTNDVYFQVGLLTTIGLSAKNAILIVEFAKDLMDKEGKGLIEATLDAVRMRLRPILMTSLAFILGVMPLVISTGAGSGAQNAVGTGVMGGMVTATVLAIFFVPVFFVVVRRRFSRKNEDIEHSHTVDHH
Kind of series: Inhibition of AcrB in wild-type drug-resistant Escherichia coli […] assessed as potentiation of erythromycin-induced antimicrobial activity by measuring erythromycin MIC at 64 ug/ml by checkerboard titration method (reference value: 64 ug/ml).

The test system of series [2] is Escherichia coli. Kind of series: Toxicity against wild-type drug-resistant Escherichia coli […] at 128 ug/ml. In kind it is organism-based. As to conditions: in vivo. In a few lines: (§1)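 MIC determination against wild-type resistant E. coli BW25113 and an isogenic acrB-deleted strain; highest concentration tested 128 mg/L.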
In series [3] the target is T1, Multidrug efflux pump subunit AcrB (Escherichia coli (strain K12)). Nature of the series: Inhibition of AcrB in wild-type drug-resistant Escherichia coli […] assessed as potentiation of tetraphenyl phosphonium chloride-induced antimicrobial activity by measuring tetraphenyl phosphonium chloride MIC at 128 ug/ml by checkerboard titration method (reference value: 1024 ug/ml).

Series [4] shares this target. Kind of series: Inhibition of AcrB in wild-type drug-resistant Escherichia coli […] assessed as potentiation of tetraphenyl phosphonium chloride-induced antimicrobial activity by measuring tetraphenyl phosphonium chloride MIC at 8 ug/ml by checkerboard titration method (reference value: 1024 ug/ml).
Series [5] has the same target. Nature of the series: Inhibition of AcrB in wild-type drug-resistant Escherichia coli […] assessed as potentiation of chloramphenicol-induced antimicrobial activity by measuring chloramphenicol MIC at 128 ug/ml by checkerboard titration method (Rvb =16 ug/ml).
The target is the same in series [6]. Nature of the series: Inhibition of AcrB in wild-type drug-resistant Escherichia coli […] assessed as potentiation of chloramphenicol-induced antimicrobial activity by measuring chloramphenicol MIC at 8 ug/ml by checkerboard titration method (Rvb =16 ug/ml).
Series [7] shares this target. Nature of the series: Inhibition of AcrB in wild-type drug-resistant Escherichia coli […] assessed as potentiation of erythromycin-induced antimicrobial activity by measuring erythromycin MIC at 32 ug/ml by checkerboard titration method (reference value: 64 ug/ml).
Series [8] concerns Escherichia coli. Nature of the series: Disruption of Escherichia coli inner membrane integrity at 128 ug/ml after 10 mins by DiOC2(3) probe based fluorescence assay. To be noted: in vivo. In kind it is ADME, organism-based. In a few lines:
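Bacterial suspensions pre-exposed to compound for 10 min, then DiOC2(3) added and fluorescence followed to plateau. Cells re-energized with 0.5% glucose; membrane potential (inside negative) read as fluorescence rise to plateau, then collapsed with the proton ionophore CCCP. Untreated cells run alongside.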

Series [9] concerns the target T1, Multidrug efflux pump subunit AcrB (Escherichia coli (strain K12)). Nature of the series: Inhibition of AcrB in wild-type drug-resistant Escherichia coli […] assessed as potentiation of erythromycin-induced antimicrobial activity by measuring erythromycin MIC at 128 ug/ml by checkerboard titration method (reference value: 64 ug/ml).
For series [10], the system named is Escherichia coli. Kind of series: Toxicity against AcrB deficient Escherichia coli AcrB lacking at 128 ug/ml. To be noted: in vivo. In kind it is organism-based. In a few lines: as §1
The target in series [11] is T1, Multidrug efflux pump subunit AcrB (Escherichia coli (strain K12)). Kind of series: Inhibition of AcrB in wild-type drug-resistant Escherichia coli […] assessed as potentiation of levofloxacin-induced antimicrobial activity by measuring levofloxacin MIC at 64 ug/ml by checkerboard titration method (reference value: 0.063 ug/ml).
For series [12] the target is unchanged. Kind of series: Inhibition of AcrB in wild-type drug-resistant Escherichia coli […] assessed as potentiation of levofloxacin-induced antimicrobial activity by measuring levofloxacin MIC at 16 ug/ml by checkerboard titration method (reference value: 0.063 ug/ml).
For series [13] the target is unchanged. Kind of series: Inhibition of AcrB in wild-type drug-resistant Escherichia coli […] assessed as potentiation of tetraphenyl phosphonium chloride-induced antimicrobial activity by measuring tetraphenyl phosphonium chloride MIC at 16 ug/ml by checkerboard titration method (reference value: 1024 ug/ml).
Series [14] relates to Escherichia coli. Kind of series: Induction of Escherichia coli outer membrane permeabilization assessed as increase in nitrocefin hydrolysis at 128 ug/ml by spectroscopic method. In kind it is organism-based.
Series [15] has as its target T1, Multidrug efflux pump subunit AcrB (Escherichia coli (strain K12)). Kind of series: Inhibition of AcrB in wild-type drug-resistant Escherichia coli […] assessed as potentiation of tetraphenyl phosphonium chloride-induced antimicrobial activity by measuring tetraphenyl phosphonium chloride MIC at 32 ug/ml by checkerboard titration method (reference value: 1024 ug/ml).

Series [16] has the same target. Nature of the series: Inhibition of AcrB in wild-type drug-resistant Escherichia coli […] assessed as potentiation of levofloxacin-induced antimicrobial activity by measuring levofloxacin MIC at 128 ug/ml by checkerboard titration method (reference value: 0.063 ug/ml).
For series [17] the target is unchanged. Kind of series: Inhibition of AcrB in wild-type drug-resistant Escherichia coli […] assessed as potentiation of erythromycin-induced antimicrobial activity by measuring erythromycin MIC at 16 ug/ml by checkerboard titration method (reference value: 64 ug/ml).
For series [18] the target is unchanged. Nature of the series: Inhibition of AcrB in wild-type drug-resistant Escherichia coli […] assessed as potentiation of erythromycin-induced antimicrobial activity by measuring erythromycin MIC at 8 ug/ml by checkerboard titration method (reference value: 64 ug/ml).

With `COc1cccc2cc3c(cc12)C(=O)N(C(C)C)C3=O`, the MIC is 32 µg/mL in series [1]; 512 µg/mL in [3]; 1020 µg/mL in series [4]; 8 µg/mL in [5]; 8 µg/mL in series [6]; 32 µg/mL in series [7]. The MIC in series [9] is 32 µg/mL; in [11] it was 0.0313 µg/mL; in series [12] it was 0.063 µg/mL; in [13], 1020 µg/mL; in series [15] it was 1020 µg/mL; in series [16], 0.0313 µg/mL. The MIC in [17] and in series [18] was 32 µg/mL in each case. For the same compound, the Activity result in series [2], in series [8], in [10] and in [14] was “Non-Toxic” throughout.

On to `CCCCCCN1C(=O)c2cc3cccc(OC)c3cc2C1=O`, for which the MIC is 16 µg/mL in series [1]; 128 µg/mL in [3]; 1020 µg/mL in series [4]; 8 µg/mL in [5]; 16 µg/mL in series [6]; 32 µg/mL in [7]. Moreover, the MIC in series [9] turned out to be 8 µg/mL; in [11] it was 0.063 µg/mL; in [12], 0.063 µg/mL; in [13], 1020 µg/mL; in series [15] it was 512 µg/mL; in series [16], 0.0313 µg/mL. Besides, the MIC in series [17] amounted to 32 µg/mL; in series [18], 64 µg/mL. The Activity entry in [2], in [8], in series [10] and in series [14] was “Non-Toxic” in each case.

`CCc1ccccc1N1C(=O)c2cc3cccc(OC)c3cc2C1=O`: the MIC amounted to 64 µg/mL in series [1]; 512 µg/mL in series [3]; 1020 µg/mL in [4]; 8 µg/mL in series [5]; 16 µg/mL in series [6]; 64 µg/mL in [7]. Further, the MIC is 32 µg/mL in series [9]; 0.0313 µg/mL in series [11]; 0.063 µg/mL in series [12]; 1020 µg/mL in series [13]; 1020 µg/mL in series [15]; 0.0313 µg/mL in series [16]. Further, the MIC in series [17] and in series [18] was 64 µg/mL each time. Moreover, the Activity entry in series [2], in [8], in series [10] and in series [14] was “Non-Toxic” throughout.

As for `COc1cccc2cc3c(cc12)C(=O)N(C1CCCC1)C3=O`, the MIC in series [1] is 16 µg/mL; in series [3] it was 1020 µg/mL; in series [4] it was 1020 µg/mL; in series [5] it was 16 µg/mL; in [6], 16 µg/mL; in series [7], 32 µg/mL. Also, the MIC in series [9] amounted to 8 µg/mL; in series [11], 0.063 µg/mL; in series [12], 0.063 µg/mL; in [13] it was 1020 µg/mL; in [15], 1020 µg/mL; in series [16], 0.063 µg/mL. Also, the MIC in [17] and in series [18] was 64 µg/mL throughout. Besides, the Activity result in series [2], in series [8], in series [10] and in [14] was “Non-Toxic” throughout.

For `COc1cccc2cc3c(cc12)C(=O)N(C)C3=O`, the MIC in series [1] amounted to 32 µg/mL; in series [3], 1020 µg/mL; in [4], 1020 µg/mL; in series [5], 16 µg/mL; in [6], 16 µg/mL; in [7], 64 µg/mL. For the same compound, the MIC in [9] is 32 µg/mL; in [11], 0.0313 µg/mL; in [12], 0.063 µg/mL; in [13], 1020 µg/mL; in [15], 1020 µg/mL; in [16], 0.0313 µg/mL. The MIC in series [17] and in series [18] was 64 µg/mL in each case. Also, the Activity entry in [2], in series [8] and in series [10] was “Non-Toxic” in each case.

As to `COc1ccc(CN2C(=O)c3cc4cccc(OC)c4cc3C2=O)cc1`, the MIC turned out to be 32 µg/mL in [1]; 1020 µg/mL in series [3]; 1020 µg/mL in series [4]; 16 µg/mL in series [5]; 16 µg/mL in series [6]; 32 µg/mL in [7]. Besides, the MIC in series [9] stood at 32 µg/mL; in series [11], 0.063 µg/mL; in series [12] it was 0.063 µg/mL; in [13], 1020 µg/mL; in series [15], 1020 µg/mL; in [16], 0.063 µg/mL. The MIC in series [17] is 32 µg/mL; in [18], 64 µg/mL. Moreover, the Activity result in series [2] and in series [10] was “Non-Toxic” each time.

On to `COc1cccc2cc3c(cc12)C(=O)N(c1ccccc1Cl)C3=O`, for which the MIC came out at 64 µg/mL in series [1]; 512 µg/mL in [3]; 1020 µg/mL in series [4]; 16 µg/mL in series [5]; 16 µg/mL in series [6]; 64 µg/mL in series [7]. Moreover, the MIC in [9] came out at 16 µg/mL; in series [11], 0.063 µg/mL; in [12] it was 0.063 µg/mL; in series [13], 1020 µg/mL; in [15], 1020 µg/mL; in series [16], 0.063 µg/mL. Also, the MIC in [17] and in series [18] was 64 µg/mL throughout. The Activity result in series [2], in series [8], in series [10] and in series [14] was “Non-Toxic” each time.
